≈ marks a conversion by molar mass, not a printed value. Calls of active or inactive are those of the source. The rule behind the calls is not given here.
Key:
SGC-7901 = test: Cytotoxicity against human SGC7901 after 48 hrs by MTT assay; assay type: functional, cell-based
How it was run: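 SGC-7901 cells were diluted to 3 × 10⁴ cells/mL and seeded at 100 µL per well, then held 24 h at 37 °C in 5% CO₂ before treatment. Samples at pre-set concentrations went into six wells each, with 5-fluorouracil as positive control and DMSO as negative control. Read-out was absorbance at 570 nm. Data are the mean ± SD of three experiments in triplicate. IC50 is the concentration at which 50% of cells survive.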

[1] = biological target: DNA polymerase I, thermostable (Thermus aquaticus) (UniProt P19821); test: Inhibition of Thermus aquaticus taq polymerase at 0 to 60 uM
DNA polymerase I, thermostable (Thermus aquaticus), sequence (P19821 whole entry): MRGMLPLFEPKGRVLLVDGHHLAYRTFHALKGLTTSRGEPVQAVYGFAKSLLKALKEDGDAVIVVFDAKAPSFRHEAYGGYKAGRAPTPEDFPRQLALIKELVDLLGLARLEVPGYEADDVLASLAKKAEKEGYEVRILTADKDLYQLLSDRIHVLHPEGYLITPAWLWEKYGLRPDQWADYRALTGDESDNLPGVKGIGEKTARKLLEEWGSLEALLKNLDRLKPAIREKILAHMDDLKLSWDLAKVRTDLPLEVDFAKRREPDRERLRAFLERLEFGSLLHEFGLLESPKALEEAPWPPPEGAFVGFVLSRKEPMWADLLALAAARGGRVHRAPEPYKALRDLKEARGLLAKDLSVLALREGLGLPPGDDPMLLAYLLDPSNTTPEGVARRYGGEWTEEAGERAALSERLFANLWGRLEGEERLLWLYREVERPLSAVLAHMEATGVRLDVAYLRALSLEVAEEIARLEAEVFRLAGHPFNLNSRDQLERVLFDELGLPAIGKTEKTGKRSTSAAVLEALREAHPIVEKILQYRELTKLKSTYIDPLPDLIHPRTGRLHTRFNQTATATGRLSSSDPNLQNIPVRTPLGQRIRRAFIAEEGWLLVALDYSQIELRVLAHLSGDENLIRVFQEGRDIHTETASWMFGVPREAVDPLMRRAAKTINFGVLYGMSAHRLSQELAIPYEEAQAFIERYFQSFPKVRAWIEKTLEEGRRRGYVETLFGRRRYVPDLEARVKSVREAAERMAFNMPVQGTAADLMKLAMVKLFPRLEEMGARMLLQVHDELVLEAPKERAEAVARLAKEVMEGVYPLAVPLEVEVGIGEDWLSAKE

[2] = biological target: T1, Telomerase reverse transcriptase (Homo sapiens, UniProt O14746); test: Inhibition of human telomerase in human SGC7901 cells at 0 to 60 uM by TRAP assay; assay type: cell-based; settings: SGC-7901
T1 sequence (O14746 whole entry): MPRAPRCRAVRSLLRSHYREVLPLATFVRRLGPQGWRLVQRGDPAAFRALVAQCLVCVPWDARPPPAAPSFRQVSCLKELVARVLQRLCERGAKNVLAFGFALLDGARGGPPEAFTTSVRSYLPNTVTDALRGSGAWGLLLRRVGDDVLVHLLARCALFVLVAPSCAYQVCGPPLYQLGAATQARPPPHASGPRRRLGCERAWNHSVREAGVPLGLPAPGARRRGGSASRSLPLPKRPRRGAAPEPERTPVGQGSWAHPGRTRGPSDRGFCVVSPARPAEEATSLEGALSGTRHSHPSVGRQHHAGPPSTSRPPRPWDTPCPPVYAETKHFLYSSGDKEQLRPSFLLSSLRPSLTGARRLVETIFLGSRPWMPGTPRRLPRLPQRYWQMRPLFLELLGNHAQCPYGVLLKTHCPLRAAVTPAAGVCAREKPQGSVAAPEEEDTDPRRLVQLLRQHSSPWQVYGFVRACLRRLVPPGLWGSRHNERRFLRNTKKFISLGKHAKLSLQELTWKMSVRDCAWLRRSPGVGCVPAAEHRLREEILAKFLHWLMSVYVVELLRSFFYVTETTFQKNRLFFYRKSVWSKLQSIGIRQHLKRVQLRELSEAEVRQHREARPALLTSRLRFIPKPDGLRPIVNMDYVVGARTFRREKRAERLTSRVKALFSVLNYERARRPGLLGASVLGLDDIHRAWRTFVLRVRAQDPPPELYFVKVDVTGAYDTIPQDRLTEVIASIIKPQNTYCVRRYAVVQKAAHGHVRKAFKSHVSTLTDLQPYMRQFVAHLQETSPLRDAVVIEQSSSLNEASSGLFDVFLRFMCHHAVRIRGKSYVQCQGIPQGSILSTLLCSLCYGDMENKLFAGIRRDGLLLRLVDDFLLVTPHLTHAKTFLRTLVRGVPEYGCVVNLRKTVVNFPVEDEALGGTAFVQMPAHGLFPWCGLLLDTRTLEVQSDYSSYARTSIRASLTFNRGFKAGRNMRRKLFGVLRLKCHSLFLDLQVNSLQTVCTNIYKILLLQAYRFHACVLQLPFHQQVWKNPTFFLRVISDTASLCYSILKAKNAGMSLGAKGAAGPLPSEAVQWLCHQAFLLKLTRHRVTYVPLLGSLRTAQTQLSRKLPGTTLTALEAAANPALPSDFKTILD
How it was run: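 Telomerase inhibition was measured by a modified TRAP assay using SGC-7901 cell extract. Compounds were tested across the stated concentration range. IC50 is the concentration giving 50% telomerase inhibition. Ethidium bromide served as reference control.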

[3] = biological target: T1, Telomerase reverse transcriptase; test: Inhibition of human telomerase in human SGC7901 cells by TRAP assay
[4] = biological target: DNA polymerase I, thermostable (Thermus aquaticus, UniProt P19821); test: Inhibition of Thermus aquaticus taq polymerase
DNA polymerase I, thermostable, sequence (P19821 whole entry): as the sequence (P19821 whole entry) above

[5] = Selectivity index, ratio of IC50 for taq polymerase to IC50 for human telomerase
How it was run: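 Selectivity index is the ratio of the concentration giving 50% Taq polymerase inhibition to the concentration giving 50% telomerase inhibition (modified TRAP, SGC-7901 cell extract).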

[6] = Homo sapiens, SGC-7901, 48 h, read-out: IC50

| Structure (SMILES) | IC50 (SGC-7901; sgc-7901) | inhibition [1] | inhibition [2] | IC50 [3] [µM] | IC50 (SGC-7901; [6]) [µg/mL] | IC50 [4] [µM] | Ratio IC50 [5] |
| --- | --- | --- | --- | --- | --- | --- | --- |
| O=c1c(OCc2ccc(Cl)nc2)c(-c2ccccc2)oc2ccccc12 | Not Active | inactive | inactive |  |  |  |  |
| CC(=O)N1N=C(C)CC1c1ccc(OCc2ccc(Cl)nc2)cc1 (stereo unspecified) | Not Active |  |  | 46.7 |  |  |  |
| O=c1cc(-c2ccc(OCc3ccc(Cl)nc3)cc2)oc2cc(O)cc(O)c12 |  |  |  | 3.5 | 25.9 (≈ 65.5 µM) | 6.8 | 1.9 |
| COc1ccc(-c2cc(=O)c3ccc(OCc4ccc(Cl)nc4)cc3o2)cc1 |  |  |  | 3.1 | 35.2 (≈ 89.3 µM) | 6.4 | 2.1 |
| O=c1cc(-c2ccc(OCc3ccc(Cl)nc3)cc2)oc2cc(OCc3ccc(Cl)nc3)ccc12 |  |  |  | 3 | 18.4 (≈ 36.5 µM) | 5 | 1.6 |
| COc1ccc(-c2oc3ccccc3c(=O)c2OCc2ccc(Cl)nc2)cc1 | Not Active | inactive | inactive |  |  |  |  |
| COc1ccc(-c2coc3cc(OCc4ccc(Cl)nc4)ccc3c2=O)cc1 |  |  |  | 2.5 | 31.9 (≈ 81.1 µM) | 7.5 | 3 |
| O=c1[nH]cc(F)c(=O)[nH]1 [FLUOROURACIL] |  |  |  |  | 7.38 (≈ 56.7 µM) |  |  |
| CC(=O)N1N=C(C)CC1c1ccccc1OCc1ccc(Cl)nc1 (stereo unspecified) | Not Active |  | inactive |  |  | 53.2 |  |
| O=c1cc(-c2ccc(OCc3ccc(Cl)nc3)cc2)oc2cc(OCc3ccc(Cl)nc3)cc(O)c12 |  |  |  | 0.8 | 22.3 (≈ 42.7 µM) | 2 | 2.5 |
| O=c1cc(-c2ccccc2)oc2cc(OCc3ccc(Cl)nc3)cc(O)c12 | Not Active |  |  | 20.9 |  | 27.5 | 1.3 |

Reference: ChEMBL document CHEMBL1177815, “Synthesis and molecular docking studies of novel 2-chloro-pyridine derivatives containing flavone moieties as potential antitumor agents” (Bioorg Med Chem Lett, 2010)
